Counter-ions that a name gives are not always drawn.
Assays:
Format in all cases: functional, cell-based
[1] = Antiproliferative activity against mouse B16-BL6 cells assessed as cell viability after 72 hrs by MTT assay; conditions: B16-BL6, 72 h
Method in brief: (§1)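 MTT viability assay. HT-1080 and B-16 BL6 were kept in Eagle's MEM, colon 26-L5 in RPMI, all with 10% FCS, 0.1% NaHCO3 and 2 mM glutamine. 2500 cells/well were attached for 24 h at 37 °C, 5% CO2, then exposed 72 h to graded concentrations (DMSO stock, final DMSO <0.1%). MTT was added for 2 h, formazan read at 540 nm, and IC50 taken from means of four wells.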

[2] = Antiproliferative activity against mouse Colon 26-L5 cells assessed as cell viability after 72 hrs by MTT assay
HT-1080 = experiment: Antiproliferative activity against human HT1080 cells assessed as cell viability after 72 hrs by MTT assay; conditions: HT-1080, 72 h; method in brief: as §1

SMILES	IC50 [1]	IC50 [2]	IC50 (HT-1080)
CC1CC[C@@]2(OC1)O[C@H]1C[C@@]3(O)[C@@H]4CC=C5C[C@@H](O)C[C@@H](O)[C@]5(C)[C@H]4CC[C@]3(C)[C@@]1(O)[C@@H]2C (mixture of isomers) [(25R,S)-NAMOGENIN A]	> 100 µM	> 100 µM	> 100 µM
C=C1CO[C@@]2(O[C@H]3C[C@H]4[C@@H]5CC=C6C[C@@H](O)C[C@@H](O[C@@H]7OC[C@H](O)[C@H](O)[C@H]7O[C@@H]7O[C@@H](C)[C@H](OC(C)=O)[C@@H](O)[C@H]7O)[C@]6(C)[C@H]5CC[C@]4(C)[C@H]3[C@@H]2C)[C@@H](O)[C@H]1O[C@@H]1O[C@H](C)[C@H](O)[C@H](O)[C@H]1O [NAMONIN D]	42.4 µM	97.4 µM	21.6 µM
C=C1CO[C@@]2(O[C@H]3C[C@H]4[C@@H]5CC=C6C[C@@H](O)C[C@@H](O[C@@H]7OC[C@H](O)[C@H](O)[C@H]7O[C@@H]7O[C@@H](C)[C@H](O)[C@@H](O)[C@H]7O)[C@]6(C)[C@H]5CC[C@]4(C)[C@H]3[C@@H]2C)[C@@H](O)[C@H]1O[C@@H]1O[C@H](C)[C@H](O)[C@H](O)[C@H]1O [NAMONIN C]	> 100 µM	> 100 µM	27.7 µM
C=C1CO[C@@]2(O[C@H]3C[C@H]4[C@@H]5CC=C6C[C@@H](O)C[C@@H](O[C@@H]7OC[C@H](O)[C@H](O[C@@H]8OC[C@@H](OC(C)=O)[C@H](O)[C@H]8O)[C@H]7O[C@@H]7O[C@@H](C)[C@H](OC(C)=O)[C@@H](OC(C)=O)[C@H]7OC(C)=O)[C@]6(C)[C@H]5CC[C@]4(C)[C@H]3[C@@H]2C)[C@@H](O)[C@H]1O[C@@H]1O[C@H](C)[C@H](O)[C@H](O)[C@H]1O [NAMONIN B]	11.8 µM	27.7 µM	0.3 µM
C=C1CO[C@@]2(O[C@H]3C[C@H]4[C@@H]5CC=C6C[C@@H](O)C[C@@H](O[C@@H]7OC[C@H](O)[C@H](O)[C@H]7O[C@@H]7O[C@@H](C)[C@H](OC(C)=O)[C@@H](OC(C)=O)[C@H]7OC(C)=O)[C@]6(C)[C@H]5CC[C@]4(C)[C@H]3[C@@H]2C)[C@@H](O)[C@H]1O[C@@H]1O[C@H](C)[C@H](O)[C@H](O)[C@H]1O	20.9 µM	30.2 µM	3.8 µM
C=C1CO[C@@]2(O[C@H]3C[C@H]4[C@@H]5CC=C6C[C@@H](O)C[C@@H](O[C@@H]7OC[C@H](O)[C@H](O[C@@H]8OC[C@@H](O)[C@H](OC(C)=O)[C@H]8O)[C@H]7O[C@@H]7O[C@@H](C)[C@H](OC(C)=O)[C@@H](OC(C)=O)[C@H]7OC(C)=O)[C@]6(C)[C@H]5CC[C@]4(C)[C@H]3[C@@H]2C)[C@@H](O)[C@H]1O[C@@H]1O[C@H](C)[C@H](O)[C@H](O)[C@H]1O [NAMONIN A]	9.7 µM	26.6 µM	0.2 µM
C=C1CC[C@@]2(OC1)O[C@H]1C[C@H]3[C@@H]4CC=C5C[C@@H](O)C[C@@H](O[C@@H]6OC[C@H](O)[C@H](O)[C@H]6O[C@@H]6O[C@@H](C)[C@H](O)[C@@H](O)[C@H]6O)[C@]5(C)[C@H]4CC[C@]3(C)[C@H]1[C@@H]2C	41.2 µM	95.3 µM	42.1 µM
C=C1CO[C@@]2(O[C@H]3C[C@H]4[C@@H]5CC=C6C[C@@H](O)C[C@@H](O[C@@H]7OC[C@H](O)[C@H](O)[C@H]7O[C@@H]7O[C@@H](C)[C@H](O)[C@@H](O)[C@H]7O)[C@]6(C)[C@H]5CC[C@]4(C)[C@H]3[C@@H]2C)[C@@H](O)[C@H]1O	4.2 µM	5.3 µM	56.5 µM
COc1cccc2c1C(=O)c1c(O)c3c(c(O)c1C2=O)C[C@@](O)(C(=O)CO)C[C@@H]3O[C@H]1C[C@H](N)[C@H](O)[C@H](C)O1 [DOXORUBICIN HYDROCHLORIDE]	0.2 µM	–	0.2 µM
C=C1CO[C@@]2(O[C@H]3C[C@H]4[C@@H]5CC=C6C[C@@H](O)C[C@@H](O[C@@H]7OC[C@H](O)[C@H](O[C@@H]8OC[C@@H](O)[C@H](O)[C@H]8O)[C@H]7O[C@@H]7O[C@@H](C)[C@H](OC(C)=O)[C@@H](OC(C)=O)[C@H]7OC(C)=O)[C@]6(C)[C@H]5CC[C@]4(C)[C@H]3[C@@H]2C)[C@@H](O)[C@H]1O	28.4 µM	76.6 µM	11.1 µM
C=C(CCC1=C(C)[C@H]2[C@H](C[C@H]3[C@@H]4CC=C5C[C@@H](O)C[C@@H](O[C@@H]6OC[C@H](O)[C@H](O)[C@H]6O[C@@H]6O[C@@H](C)[C@H](O)[C@@H](O)[C@H]6O)[C@]5(C)[C@H]4CC[C@@]32C)O1)CO[C@@H]1O[C@H](CO)[C@@H](O)[C@H](O)[C@H]1O	> 100 µM	> 100 µM	> 100 µM
CC1CC[C@@]2(OC1)O[C@H]1C[C@@]3(O)[C@@H]4CC=C5C[C@@H](O)C[C@@H](O)[C@]5(C)[C@H]4CC[C@]3(C)[C@H]1[C@@H]2C (single isomer, unassigned) [NAMOGENIN B]	> 100 µM	> 100 µM	> 100 µM
C=C1CO[C@@]2(O[C@H]3C[C@H]4[C@@H]5CC=C6C[C@@H](O)C[C@@H](O[C@@H]7OC[C@H](O)[C@H](O[C@@H]8OC[C@@H](O)[C@H](O)[C@H]8O)[C@H]7O[C@@H]7O[C@@H](C)[C@H](OC(C)=O)[C@@H](OC(C)=O)[C@H]7OC(C)=O)[C@]6(C)[C@H]5CC[C@]4(C)[C@H]3[C@@H]2C)[C@@H](O)[C@H]1O[C@@H]1O[C@H](C)[C@H](O)[C@H](O)[C@H]1O	11.9 µM	22.1 µM	0.6 µM
C=C1CC[C@@]2(OC1)O[C@H]1C[C@@]3(O)[C@@H]4CC=C5C[C@@H](O)C[C@@H](O)[C@]5(C)[C@H]4CC[C@]3(C)[C@@]1(O)[C@@H]2C [NAMOGENIN C]	> 100 µM	> 100 µM	> 100 µM
C=C1CC[C@@]2(OC1)O[C@H]1C[C@H]3[C@@H]4CC=C5C[C@@H](O)C[C@@H](O[C@@H]6OC[C@H](O)[C@H](O)[C@H]6O)[C@]5(C)[C@H]4CC[C@]3(C)[C@H]1[C@@H]2C	47.9 µM	77.2 µM	40 µM
O=c1[nH]cc(F)c(=O)[nH]1 [FLUOROURACIL]	0.6 µM	0.5 µM	1.5 µM
CC(=O)O[C@H]1CO[C@@H](O[C@@H]2C[C@H](O)CC3=CC[C@H]4[C@@H]5C[C@@H]6OC(CC[C@@H](C)CO[C@@H]7O[C@H](CO)[C@@H](O)[C@H](O)[C@H]7O)=C(C)[C@@H]6[C@@]5(C)CC[C@@H]4[C@]32C)[C@H](O[C@@H]2O[C@@H](C)[C@H](O)[C@@H](O)[C@H]2O)[C@H]1O[C@@H]1OC[C@@H](O)[C@H](O)[C@H]1O [NAMONIN E]	> 100 µM	> 100 µM	21.8 µM
